Results reported in ChEMBL document CHEMBL3351655, “Scaffold decoration at positions 5 and 8 of 1,2,4-triazolo[1,5-c]pyrimidines to explore the antagonist profiling on adenosine receptors: a preliminary structure-activity relationship study” (J Med Chem, 2014).

Legend:
Adenosine receptor A1 = target: T1, Adenosine receptor A1 (Homo sapiens, UniProt P30542); assay: Displacement of [3H]CCPA from human adenosine A1 receptor expressed in CHO cells; type: cell-based
T1 sequence (P30542 whole entry): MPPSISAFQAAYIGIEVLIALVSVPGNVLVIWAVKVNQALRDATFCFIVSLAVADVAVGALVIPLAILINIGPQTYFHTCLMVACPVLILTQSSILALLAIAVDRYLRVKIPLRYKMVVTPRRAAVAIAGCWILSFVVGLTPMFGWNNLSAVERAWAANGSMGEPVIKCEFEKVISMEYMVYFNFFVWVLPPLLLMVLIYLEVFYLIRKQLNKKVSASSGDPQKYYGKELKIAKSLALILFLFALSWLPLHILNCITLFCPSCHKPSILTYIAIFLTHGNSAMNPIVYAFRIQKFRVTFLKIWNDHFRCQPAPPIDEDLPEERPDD
Summary of the method: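 Stably transfected CHO cells were homogenised and spun at 1000g to remove nuclei and fragments. Membranes were then pelleted at 100 000g, resuspended in binding buffer, frozen in liquid nitrogen and stored. Radioligand was [³H]CCPA, with nonspecific binding defined by 1 mM theophylline.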

Adenosine receptor A3 = target: T2, Adenosine receptor A3 (Homo sapiens, UniProt P0DMS8); assay: Displacement of [3H]NECA from human adenosine A3 receptor expressed in CHO cells; type: cell-based
T2 sequence (P0DMS8 whole entry): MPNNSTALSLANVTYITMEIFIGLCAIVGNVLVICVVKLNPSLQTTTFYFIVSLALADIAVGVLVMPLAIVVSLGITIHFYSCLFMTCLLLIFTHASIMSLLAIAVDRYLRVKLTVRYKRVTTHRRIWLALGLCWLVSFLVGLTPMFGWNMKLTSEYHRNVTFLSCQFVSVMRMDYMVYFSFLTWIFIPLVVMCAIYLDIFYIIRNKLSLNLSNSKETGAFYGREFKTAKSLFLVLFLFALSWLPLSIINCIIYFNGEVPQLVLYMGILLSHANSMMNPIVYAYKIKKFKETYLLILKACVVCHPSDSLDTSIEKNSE
Summary of the method: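 Radioligand [³H]NECA was used on membranes from stably transfected CHO cells, prepared by a 1000g clearing spin then pelleting at 100 000g. Pellets were resuspended in binding buffer, frozen in liquid nitrogen and stored. Nonspecific binding was defined with 100 μM R-PIA.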

CHO [1] = assay: Selectivity ratio of Ki for human adenosine A1 receptor expressed in CHO cells to Ki for human adenosine A2A receptor expressed in CHO cells; type: cell-based
[2] = target: Adenosine receptors; A1 & A3 (Homo sapiens) (UniProt P30542+P0DMS8); assay: Selectivity ratio of Ki for human adenosine A1 receptor expressed in CHO cells to Ki for human adenosine A3 receptor expressed in CHO cells; type: cell-based
Adenosine receptor A2b = target: T3, Adenosine receptor A2b (Homo sapiens, UniProt P29275); assay: Antagonist activity at human adenosine A2B receptor expressed in CHO cells assessed as inhibition of NECA-stimulated adenylyl cyclase activity; type: functional, cell-based
T3 sequence (P29275 whole entry): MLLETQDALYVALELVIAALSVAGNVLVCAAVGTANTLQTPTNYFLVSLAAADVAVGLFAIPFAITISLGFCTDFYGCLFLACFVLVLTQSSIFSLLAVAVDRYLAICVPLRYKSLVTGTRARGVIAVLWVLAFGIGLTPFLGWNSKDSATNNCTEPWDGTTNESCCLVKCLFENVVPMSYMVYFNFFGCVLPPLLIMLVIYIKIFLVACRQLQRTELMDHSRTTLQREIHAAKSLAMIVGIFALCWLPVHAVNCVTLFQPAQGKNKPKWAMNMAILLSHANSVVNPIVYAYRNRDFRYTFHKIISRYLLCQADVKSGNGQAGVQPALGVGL
Summary of the method: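 Membranes from stably transfected CHO cells, made with a single high-speed centrifugation of the homogenate. Incubated 20 min with about 150 000 cpm [α-³²P]ATP, in a mixture without EGTA and NaCl. IC50 for concentration-dependent inhibition of NECA-stimulated adenylyl cyclase was fitted with the Hill equation and converted to Ki by Cheng–Prusoff.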

Adenosine receptor A2a = Adenosine receptor A2a (Homo sapiens, UniProt P29274); assay: Displacement of [3H]NECA from human adenosine A2A receptor expressed in CHO cells; type: cell-based
CHO [3] = assay: Selectivity ratio of Ki for human adenosine A2A receptor expressed in CHO cells to Ki for human adenosine A3 receptor expressed in CHO cells; type: cell-based

Adenosine receptor A2a, sequence (P29274 whole entry): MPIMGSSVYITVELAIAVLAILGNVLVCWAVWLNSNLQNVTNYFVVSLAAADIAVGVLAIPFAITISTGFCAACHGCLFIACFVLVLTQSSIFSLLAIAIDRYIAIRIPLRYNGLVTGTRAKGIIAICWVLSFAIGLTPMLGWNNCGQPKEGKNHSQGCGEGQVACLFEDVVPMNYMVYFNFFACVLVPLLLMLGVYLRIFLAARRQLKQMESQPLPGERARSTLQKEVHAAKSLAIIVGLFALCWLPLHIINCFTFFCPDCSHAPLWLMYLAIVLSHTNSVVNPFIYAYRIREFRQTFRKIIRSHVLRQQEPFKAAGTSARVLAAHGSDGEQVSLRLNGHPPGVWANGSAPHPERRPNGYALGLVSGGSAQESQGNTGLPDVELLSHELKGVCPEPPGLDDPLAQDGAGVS

Row | Structure (SMILES) | Ki (Adenosine receptor A1) | Ki (Adenosine receptor A3) | Ratio Ki (CHO [1]) | Ratio Ki [2] | Ki (Adenosine receptor A2b) | Ki (Adenosine receptor A2a) | Ratio Ki (CHO [3])
1 | CCOC(=O)c1cnc(NCc2ccc(F)cc2)n2nc(-c3ccco3)nc12 | 0.932 µM | 0.0463 µM | 23.7 | 20.1 | 1.97 µM | 0.0393 µM | 0.85
2 | CCCCCNc1ncc(C(=O)OCC)c2nc(-c3ccco3)nn12 | 0.613 µM | 0.0113 µM | 12.2 | 54.2 | > 10 µM | 0.0501 µM | 4.43
3 | O=C(O)c1cnc(NCC2CCCCC2)n2nc(-c3ccco3)nc12 | 2.74 µM | 15.8 µM | 0.08 | 0.17 | > 10 µM | 33.9 µM | 2.14
4 | Cc1ccc(CNc2ncc(C(=O)O)c3nc(-c4ccco4)nn23)cc1 | 2.73 µM | 0.751 µM | 2.29 | 3.63 | > 10 µM | 1.19 µM | 1.58
5 | O=C(O)c1cnc(NC2CCCC2)n2nc(-c3ccco3)nc12 | 3.79 µM | 17.7 µM | 0.1 | 0.21 | > 10 µM | 37.3 µM | 2.11
6 | CNC(=O)c1cnc(NC(=O)NC2CCCCC2)n2nc(-c3ccco3)nc12 | 8.99 µM | 18.7 µM | 5.91 | 0.48 | > 30 µM | 1.52 µM | 0.08
7 | O=C(O)c1cnc(NCc2ccc(-c3ccccc3)cc2)n2nc(-c3ccco3)nc12 | 30.1 µM | 28.3 µM | < 0.3 | 1.06 | > 30 µM | > 100 µM | > 3.53
8 | CCOC(=O)c1cnc(NC2CCCCCC2)n2nc(-c3ccco3)nc12 | 0.231 µM | 0.321 µM | 0.98 | 0.72 | > 10 µM | 0.235 µM | 0.73
9 | CCOC(=O)c1cnc(N2CCCCC2)n2nc(-c3ccco3)nc12 | 8.86 µM | 1.77 µM | 1.08 | 5 | > 10 µM | 8.18 µM | 4.62
10 | CCOC(=O)c1cnc(NC2CCC2)n2nc(-c3ccco3)nc12 | 0.0752 µM | 0.0117 µM | 2.6 | 6.42 | > 3 µM | 0.0289 µM | 2.47
11 | CCNc1ncc(C(=O)OCC)c2nc(-c3ccco3)nn12 | 0.162 µM | 0.0033 µM | 3.22 | 49.1 | 3.06 µM | 0.0503 µM | 15.2
12 | COc1ccc(CNc2ncc(C(=O)NCCc3ccccc3)c3nc(-c4ccco4)nn23)cc1OC | 0.385 µM | 0.0877 µM | 5.9 | 4.39 | > 30 µM | 0.0652 µM | 0.74
13 | O=C(O)c1cnc(NCc2ccc(C(F)(F)F)cc2)n2nc(-c3ccco3)nc12 | > 100 µM | 15.9 µM | > 5.55 | > 6.29 | > 30 µM | 18 µM | 1.13
14 | COc1ccc(CNc2ncc(C(=O)O)c3nc(-c4ccco4)nn23)cc1 | 5.76 µM | 5.52 µM | 0.46 | 1.04 | > 30 µM | 12.4 µM | 2.25
15 | CCOC(=O)c1cnc(NCc2ccc(Cl)cc2)n2nc(-c3ccco3)nc12 | 0.866 µM | 0.0568 µM | 11.8 | 15.2 | 1.63 µM | 0.0732 µM | 1.29
16 | O=C(Nc1ncc(C(=O)NCCc2ccccc2)c2nc(-c3ccco3)nn12)NC1CCCCC1 | > 100 µM | 4.22 µM | > 129 | > 23.7 | > 30 µM | 0.773 µM | 0.18
17 | CCOC(=O)c1cnc(NC)n2nc(-c3ccco3)nc12 | 0.978 µM | 0.00414 µM | 9.4 | 236 | 2.45 µM | 0.104 µM | 25.1
18 | CCOC(=O)c1cnc(N(C)C)n2nc(-c3ccco3)nc12 | 13.4 µM | 0.275 µM | 2.07 | 48.7 | > 10 µM | 6.48 µM | 23.6
19 | CCOC(=O)c1cnc(NC(C)C)n2nc(-c3ccco3)nc12 | 0.04 µM | 0.00946 µM | 0.39 | 4.23 | 10 µM | 0.103 µM | 10.9
20 | CCOC(=O)c1cnc(NCCOC)n2nc(-c3ccco3)nc12 | 2.27 µM | 0.105 µM | 7.77 | 21.6 | > 10 µM | 0.292 µM | 2.78
21 | CCOC(=O)c1cnc(N2CCOCC2)n2nc(-c3ccco3)nc12 | > 100 µM | 8.7 µM | > 5.68 | > 11.5 | > 10 µM | 17.6 µM | 2.02
22 | CCOC(=O)c1cnc(NC(c2ccccc2)c2ccccc2)n2nc(-c3ccco3)nc12 | 0.943 µM | 0.336 µM | 2.45 | 2.81 | > 30 µM | 0.385 µM | 1.14
23 | O=C(Cc1ccccc1)Nc1ncc(C(=O)NCCc2ccccc2)c2nc(-c3ccco3)nn12 | 0.317 µM | 0.553 µM | 11.3 | 0.57 | > 30 µM | 0.0281 µM | 0.05
24 | CNC(=O)c1cnc(NCc2ccc(OC)c(OC)c2)n2nc(-c3ccco3)nc12 | 0.428 µM | 0.282 µM | 16.6 | 1.52 | 2.49 µM | 0.0258 µM | 0.09
25 | O=C(O)c1cnc(NC(c2ccccc2)c2ccccc2)n2nc(-c3ccco3)nc12 | 2.45 µM | 2.07 µM | < 0.02 | 1.18 | > 30 µM | > 100 µM | > 48
26 | CNC(=O)c1cnc(NC(=O)Nc2ccccc2)n2nc(-c3ccco3)nc12 | 0.126 µM | 0.73 µM | 21.9 | 0.17 | 1.18 µM | 0.00576 µM | 0.01
27 | CCOC(=O)c1cnc(NC(=O)Cc2ccccc2)n2nc(-c3ccco3)nc12 | > 100 µM | 2.59 µM | > 2.34 | > 38.6 | > 30 µM | 42.7 µM | 16.5
28 | O=C(O)c1cnc(NCc2ccccc2)n2nc(-c3ccco3)nc12 | 5.09 µM | 2.23 µM | 1.39 | 2.28 | > 10 µM | 3.66 µM | 1.64
29 | CCOC(=O)c1cnc(NCC2CCCCC2)n2nc(-c3ccco3)nc12 | 0.432 µM | 0.0412 µM | 3.57 | 10.5 | > 10 µM | 0.121 µM | 2.94
30 | CNC(=O)c1cnc(N)n2nc(-c3ccco3)nc12 | 0.135 µM | 0.609 µM | 9 | 0.22 | 2.03 µM | 0.015 µM | 0.02
